Laboratory results reported in paper PMC11539713 (Malaria Journal, 2024).
Converted amounts (≈) assume the structure as drawn. “And” between values parts separate entries of the source, which are not always exact repeats. Equal entries are not always repeated. Where two headings read alike, the source gives them in different places. Each block holds one compound with its values, some of them ahead of it.

Columns and labels:
Pf3D7 [1] = assay: In vitro drug susceptibility, SYBR Green I fluorometric method, Pf3D7; assay type: cell-based; settings: Plasmodium falciparum
Method in brief: (§1)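 Synchronous ring-stage P. falciparum culture at final 0.5% parasitaemia and 2% haematocrit, exposed to test compound. Chloroquine served as positive control and 0.1% DMSO as negative control. Growth was read by SYBR Green I fluorescence. MIC50/MIC90 came from nonlinear regression of log-transformed concentrations, averaged over two independent experiments each run in duplicate.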

PfDd2 [2] = assay: In vitro drug susceptibility, SYBR Green I fluorometric method, PfDd2; assay type: cell-based; settings: Plasmodium falciparum
Method in brief: as §1

Pf3D7 [3] = settings: cited from earlier work
PfDd2 [4] = settings: cited from earlier work
CYP enzymes = assay: Enzyme phenotyping with; assay type: in vitro ADME, human; settings: for Effect of inhibitor on formation of ART-M in HLMs: ART 1 μM, HLMs 1 mg/mL, 1 mM 1-ABT, 1 μM ketoconazole
[5] = cited from earlier work
CYP3A = settings: read-out: Inhibition constant Ki of CYP3A; cited from earlier work
[6] = assay type: in vivo, human; settings: for fAUC0-t: area under the free plasma concentration–time curve; for fCmax: maximum free plasma concentration
Method in brief: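 Subjects were six healthy non-smoking men, 20–26 y, BMI 20–25 kg/m2. Each received oral test compound 125 mg plus piperaquine 750 mg per dose over two days. Venous blood was drawn 0–48 h, and plasma was stored at −80 °C. Samples were prepared by acetonitrile precipitation with deuterated internal standard and analysed by LC-HRMS. Non-compartmental analysis used observed Cmax/Tmax, AUC0-t by linear trapezoidal rule, and CL/F = dose/AUC0-t.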

[7] = Plasma protein binding by ultrafiltration; assay type: in vitro ADME; settings: human, pooled human plasma
[8] = Enzyme kinetics of ART metabolism in human liver microsomes; assay type: in vitro ADME; settings: HLMs 0.5 mg/mL; for microsomal CLint: CLint,H, Vmax/Km, 15 min
[9] = cited from earlier work; remark: listed apart in the source
[10] = read-out: Antiplasmodial activity (literature data)

MIC50 (Pf3D7 [1]): 0.0106 µM
MIC90 (Pf3D7 [1]): 0.0163 ± 0.0031 µM
MIC50 (PfDd2 [2]): 0.0938 µM
SMILES: CCN(CC)CCCC(C)Nc1ccnc2cc(Cl)ccc12 (stereo not shown) [CQ, Chloroquine diphosphate]
MIC50 (reported data) (Pf3D7 [3]): 5.0 to 40.0 nM
MIC50 (reported data) (PfDd2 [4]): 62.0 to 135.4 nM

Effect of inhibitor on formation of ART-M in HLMs (CYP enzymes): completely inhibited
SMILES: CC(=O)N1CCN(c2ccc(OCC3COC(Cn4ccnc4)(c4ccc(Cl)cc4Cl)O3)cc2)CC1 (stereo not shown) [ketoconazole]

SMILES: C[C@H]1[C@@H](O)O[C@@H]2O[C@@]3(C)CC[C@H]4[C@H](C)CC[C@@H]1[C@@]24OO3 [dihydroartemisinin]
MIC50 (PfDd2 [4]): ~ 1.0 nM

SMILES: Clc1ccc2c(N3CCN(CCCN4CCN(c5ccnc6cc(Cl)ccc56)CC4)CC3)ccnc2c1 [piperaquine]
Plasma protein binding [5]: 97.4%
Ki (CYP3A): 680 nM

SMILES: C[C@@H]1CC[C@H]2[C@@H](C)C(=O)O[C@@H]3O[C@@]4(C)CC[C@@H]1[C@]32OO4 [ART, Artemisinin]
fAUC0-t ([6]; Day-1): 155.6 ± 27.6 nmol/L⋅h
fCmax ([6]; Day-1): 51.8 nM and 51.8 ± 18.0 nM
fAUC0-t ([6]; Day-2): 113.0 ± 20.1 nmol/L⋅h
fCmax ([6]; Day-2): 43.1 ± 10.5 nM
CL/F ([6]; male, human, plasma, oral, CL/F, Day-1, dose/AUC0-t): 183 mL/min/kg
Tmax ([6]; male, human, plasma, oral, Tmax, Day-1): 1 h
half-life ([6]; male, human, plasma, oral, t1/2, Day-1): 102 min
Cmax ([6]; male, human, plasma, po, Cmax, after the first oral dose, plasma): 207 nM
MIC50 (Pf3D7 [1]): 0.0101 µM (≈ 2.85 ng/mL)
MIC90 (Pf3D7 [1]): 0.0139 ± 0.0005 µM (≈ 3.92 ng/mL)
fraction unbound at 0.6 μM [7]: 0.251
microsomal CLint ([8]; formation of ART-M): 27.6 µL/min/mg
microsomal CLint ([8]; substrate depletion): 30.3 µL/min/mg
Km at 15 min ([8]; Km, substrate depletion): 23.8 µM
MIC50 (PfDd2 [2]): 0.0204 µM (≈ 5.76 ng/mL)
MIC90 (PfDd2 [2]): 0.0384 ± 0.0009 µM (≈ 10.8 ng/mL)
IC50 (Pf3D7 [3]; [10]): 10 to 30 nM
IC50 (PfDd2 [4]; [10]): 10 to 30 nM
Bioavailability [9]: ~ 30%
Elimination half-life t1/2 [9]: ~ 2 h

SMILES: Nn1nnc2ccccc21 [1-ABT]
Effect of inhibitor on formation of ART-M in HLMs (CYP enzymes): completely inhibited
Effect of inhibitor on formation of trace metabolite isomer M1 (CYP enzymes; ART in HLMs): inhibited completely
